This is a sample that favours compounds with a hit; in the whole collection about 2.8% have one here.
EP2 mod: modulates human prostaglandin E2 receptor EP2 signaling; P43116; EP2-expressing cells, cAMP HTRF FRET, PGE2 co-stimulation; induction, % at 25 µM; actives 0.83% (n = 260,000); AID 940;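 active means compounds whose cAMP rise, as percent of the full-agonist control response, exceeds 60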;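 further: rat C6 glioma line stably carrying human EP2 under a CMV promoter; the protocol text gives 20 µM as final concentration; 100% = response of wells given 1 µM PGE2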
Target sequence (P43116 whole entry, looked up): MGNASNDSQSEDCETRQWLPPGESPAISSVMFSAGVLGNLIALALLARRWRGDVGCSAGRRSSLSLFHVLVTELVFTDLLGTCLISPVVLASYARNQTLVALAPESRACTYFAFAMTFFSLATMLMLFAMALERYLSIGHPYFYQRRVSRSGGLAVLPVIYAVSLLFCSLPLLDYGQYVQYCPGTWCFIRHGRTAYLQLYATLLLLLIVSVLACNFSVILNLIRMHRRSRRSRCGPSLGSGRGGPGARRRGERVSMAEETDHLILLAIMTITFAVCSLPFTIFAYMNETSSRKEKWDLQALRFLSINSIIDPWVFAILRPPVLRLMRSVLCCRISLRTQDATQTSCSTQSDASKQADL
NPY Y2 blocker: antagonists of human neuropeptide Y receptor Y2 | P49146 | NPY-Y2 expressing cells, antagonist mode | inhibition, % at 2.7 µM | actives 0.99% (n = 140,000) | AID 793; in the data active means inhibition above about 17%;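 further: 0% = vehicle with agonist challenge and 100% = reference antagonist with challenge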
PGE2 EP2 inh: EP2 receptor (human) inhibition. P43116. C6 glioma cells expressing human EP2, cAMP TR-FRET; cells stimulated with saturating PGE2. inhibition, % at 25 µM. actives 0.52% (n = 260,000). AID 1422;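 active means percent inhibition above 40 after rounding to a whole number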;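 further: rat C6 glioma host cells with rolipram phosphodiesterase inhibitor present; the protocol text gives 20 µM as final concentration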
NPY-Y2 PAM-ag: potentiates or activates human NPY-Y2 receptor | AID 1359 | actives 0.45% (n = 220,000) | cells expressing NPY-Y2, potentiator/agonist read-out | activation, % at 3.6 µM; in the data active means activation above about 27%;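 further: cells stimulated with NPY near EC25 plus isoproterenol at EC100; 0% = vehicle plus submaximal agonist and 100% = vehicle plus saturating agonist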
NPY Y1 blocker: blocks the human neuropeptide Y Y1 receptor; P25929; HEK293-CNG Y1 cells, membrane potential fluorescence; NPY at EC95, then isoproterenol; inhibition, % at 3.6 µM; actives 1% (n = 200,000);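 active means inhibition above the campaign mean inhibition of all tested compounds plus 3 SD, cut at about 20% in these data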;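 further: 0% = DMSO wells given NPY plus isoproterenol and 100% = isoproterenol alone without NPY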
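Material: HEK293 cells with Y1 receptor plus CNG channel; times: compound incubation 1 h at room temperature, readout 45 min post-stimulation; signal: fluorescence, membrane potential probe; read-out basis: fluorescence ratio normalized to % inhibition between controls; benchmarks: full-block control isoproterenol-only wells, zero-block control NPY plus isoproterenol wells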
NPY1 pot ag: potentiates or activates human NPY-Y1 receptor; P25929; activation, % at 3.6 µM; NPY-Y1 expressing cells, potentiator/agonist activation; actives 0.37% (n = 220,000); AID 1304; in the data active means activation above about 33%, passing the limit was not always enough;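 further: cells stimulated with NPY at EC10 then isoproterenol at EC100; 0% = low agonist plus stimulus and 100% = saturating agonist plus stimulus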
The depositor's hits bear a star; nt = no result given; ! = a repeat was not active.

SMILES	EP2 mod	NPY Y2 blocker	PGE2 EP2 inh	NPY-Y2 PAM-ag	NPY Y1 blocker	NPY1 pot ag
CC1CCN(C(c2cc3cc4c(cc3[nH]c2=O)OCO4)c2nnnn2C2CCCCC2)CC1 (centres undefined)	0	nt	14	nt	nt	nt
Cc1ccccc1OCC(O)CN1CCCCC1 (centres undefined)	12	nt	15	64*	-12	89*
OC1(c2ccccc2F)CCN(Cc2ccccc2OCCN2CCOCC2)CC1	-31	nt	2	nt	nt	nt
CCCCC[C@H](O)/C=C/[C@@H]1[C@@H](CCCCCCC(=O)O)[C@@H](O)C[C@H]1O	83*	0	10	2	1	-60
CCNC(=O)CON=C1c2ccccc2-c2ccccc21	10	3	10	1	4	-5
CC(C)(C)NCC(O)COc1c(F)cc(Br)cc1F (centres undefined)	9	0	6	66*	-7	51*
CCc1ccc2[nH]c(=O)c(CN(CCO)S(=O)(=O)c3c(C)ccc4nsnc34)cc2c1	-4	nt	7	nt	nt	nt
Cc1ccc(C(=O)Nc2sc3c(c2C(N)=O)CCC3)cc1C	1	nt	23	nt	nt	nt
OC(CN1CCC(O)(c2ccc(F)cc2)CC1)c1ccc2c(c1)CCCC2 (centres undefined)	-42	nt	3	nt	nt	nt
Nc1ccc(-c2cc(-c3ccc(N)cc3)nc(-c3ccccc3)n2)cc1	-8	-5	5	39*	-8	46*
Cc1cc(C)n(C(C)CNC(=O)C2ON=C(c3ccc(F)cc3)C2C)n1 (centres undefined)	-6	nt	5	nt	nt	nt
N#Cc1c(-c2ccccc2)c(-c2ccccc2)nn(CC(=O)NNC(=O)Nc2ccc(Cl)cc2)c1=O	2	nt	79*	39*	nt	51*
Cc1ccc(C2CC(c3cccs3)n3nc(N)nc3N2)cc1 (centres undefined)	-7	0	1	12	22*	2
Cc1nc2c(c(=O)n1CC(=O)NC1CCCCC1)CN(Cc1ccccc1)CC2	-8	nt	nt	nt	nt	nt
Cc1cccc(Cn2c(NC3CCCC3)nc3c2c(=O)[nH]c(=O)n3C)c1	-13	nt	14	nt	nt	nt
CS(=O)c1nc(-c2ccc(Br)cc2)cc(-c2ccccc2)c1C#N (centres undefined)	11	2	15	66*	-9	101*
O=C(CCC1CC(=O)Nc2ccccc21)NCc1ccccc1 (centres undefined)	-20	3	4	10	10	-7
COc1ccc(-c2cc(C(=O)NCc3cn(C)nc3C)c3ccccc3n2)cc1OC	-8	4	9	0	3	7
CCN(CC)c1ccc(/C=N/Nc2nc3ccccc3[nH]2)c(O)c1	-56	-4	61*	15	-3	15
COC(=O)CSc1cc(SCC(=O)OC)c(C#N)c(SCC(=O)OC)c1	7	2	55*	6	-8	16
O=C(CSc1nnc2n(CC(=O)NC3CCCCC3)c3ccccc3n12)NC1CC1	-15	nt	5	nt	nt	nt
CC1Cc2ccccc2N1C(=O)c1cc2nc(-c3ccco3)cc(C(F)(F)F)n2n1 (centres undefined)	72*	nt	9	nt	nt	nt
O=c1[nH]c(=S)[nH]c2c1CN(CCCN1CCOCC1)CN2	-42	nt	102*	nt	nt	nt
COc1ccc(N=Nc2ccc(O)c3ncccc23)cc1	-3	nt	5	25	nt	40
O[C@@H](c1cc([C@@]23C[C@H]4CC[C@@H]2C[C@H](C4)C3)nc2c(Cl)cc(Cl)cc12)[C@@H]1CCCCN1	19	nt	77*	nt	nt	nt
SMILES	EP2 mod	NPY Y2 blocker	PGE2 EP2 inh	NPY-Y2 PAM-ag	NPY Y1 blocker	NPY1 pot ag
Cc1ccc(-c2nnn(CC(=O)N(Cc3cccs3)C(C(=O)NC(C)(C)C)c3ccc(C)o3)n2)o1 (centres undefined)	40	40*	4	-80	35*	-112
O=C(O)c1c(-c2c3ccc(=O)cc-3oc3cc(O)ccc23)cc2ccccc2c1-c1ccccc1	36	nt	42*	nt	nt	nt
COc1ccc(N2CCN(c3ncnc4c3[nH]c3ccccc34)CC2)cc1	-45	4	54*	9	5	23
Clc1ccccc1-c1nnc(-c2ccccc2Cl)o1	44	14	21	-4	4	-21
COc1cc(/C=C/C(=O)OCc2c(C)noc2C)ccc1OC(F)F	-4	nt	83*	-25	7	-36
CCOc1cc(/C=N/N=C(\N)c2nonc2N)cc(Br)c1OCc1cccc2ccccc12	12	3	4	-7	9	-25
Cc1cccc2nc(-c3ccco3)c(Nc3ccccc3)n12	-45	nt	6	34*	-7	47*
COc1ccc2c(c1)c1c(C)c3cnccc3c(C)c1n2CCCN	32	nt	49*	nt	nt	nt
CCc1cc2ccccc2nc1SCC(=O)Nc1ccccc1F	58	nt	9	nt	nt	nt
CN(Cc1ccccc1)c1nc(-c2ccc([N+](=O)[O-])cc2)nc2ccccc12	64*	1	4	9	0	14
O=C(/C=C/c1ccco1)Nc1ccccc1N1CCCCC1	62*	nt	4	-17	17	-44
COc1cccc(N2CC(C(=O)OC(CCCl)C(=O)c3ccc(F)cc3)CC2=O)c1 (centres undefined)	-4	nt	10	nt	nt	nt
O=C(NCc1ccc2c(c1)OCO2)[C@@H]1C=CCN1C(=O)NC1CCCCC1	11	nt	nt	nt	nt	nt
CCc1ccc2nc(SCC(=O)N3c4ccccc4CC3C)c(C#N)cc2c1 (centres undefined)	64*	nt	9	nt	nt	nt
COc1cccc2c1C(=O)c1c(O)c3c(c(O)c1C2=O)C[C@@](O)(C(=O)CO)C[C@H]3O[C@H]1C[C@@H](N)[C@H](O)[C@@H](C)O1.[W]	15	nt	40*	nt	nt	nt
O=C(c1ccc(CSc2nc3ccncc3[nH]2)cc1)N1CCN(c2cccc(Cl)c2)CC1	-58	-1	15	36*	1	50*
Cn1c(NC(=O)c2cccnc2)nc2ccccc21	17	2	52*	4	7	-3
OC(COc1ccccc1)CN1CCN(Cc2ccc3c(c2)OCO3)CC1 (centres undefined)	13	nt	10	0	5	2
Cc1ccc(Cn2c(=N)n(CC(O)COc3ccccc3)c3ccccc32)cc1 (centres undefined)	-22	34*	-5	-25	36*	-57
Cc1ccc(S(=O)(=O)/N=C(/NC(=S)Nc2ccccc2)c2ccccc2)cc1	24	1	12	-12	1	10
CN1CCCC1CCNc1ccc2sc3ccccc3c(=O)c2c1 (centres undefined)	nt	nt	44*	nt	nt	nt
CC(=O)n1cc(N(C(=O)CCl)c2ccc(Cl)cc2)c2ccccc21	-31	nt	9	50*	nt	66*
NC(=O)c1ccc[n+]([C@@H]2O[C@H](COP(=O)([O-])OP(=O)(O)OC[C@H]3O[C@@H](n4cnc5c(N)ncnc54)[C@H](OP(=O)(O)O)[C@@H]3O)[C@@H](O)[C@H]2O)c1	71*	nt	10	nt	nt	nt
Cc1cc(N2CCCCC2)nc(SCC(=O)c2ccccc2)n1	13	5	5	-9	4	-7

From PubChem
